Measured values taken from ChEMBL document CHEMBL4765234 (J Med Chem, 2016).
The source made the active and inactive calls. The calls are words filed in the database; no cut-off is given here.

Tests used:
[1] = target: T1, Free fatty acid receptor 1 (Homo sapiens, UniProt O14842); assay: Agonist activity at human recombinant full length GPR40 overexpressed in human HEK293 cells assessed as increase in intracellular calcium level measured over 3 mins by calcium 4 dye based FLIPR assay relative to 100 uM linoleic acid; assay type: functional, cell-based; settings: filed as agonist
How it was run: (§1)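 HEK293 cells overexpressing hGPR40 (25K/well) were cultured overnight in DMEM/F12 with 0.2% FBS and geneticin. Compound was tested at 40 μM–0.1 nM final (20-point, 1% DMSO), and FLIPR fluorescence was read over 3 min.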

Mus musculus = assay: Hypoglycemic activity in Balb/c mouse assessed as effective dose causing reduction in blood glucose level administered orally 60 mins prior to glucose challenge measured for 60 mins by IPGTT; assay type: functional; settings: po, 1 h
[2] = target: T1, Free fatty acid receptor 1; assay: (§2) Displacement of [3H]-(S)-2-(6-((2',6'-dimethyl-4'-(3-(methylsulfonyl)propoxy)biphenyl-3-yl)methoxy)-2,3-dihydrobenzofuran-3-yl)acetic acid from human recombinant full-length GPR40 expressed in human HEK293 cell membrane assessed as residence time by radioligand competitive assay; assay type: cell membranes; settings: filed as agonist
How it was run: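 Residence time came from competitive association kinetics. [3H]-radioligand binding to human GPR40 HEK293 membranes (5 μg, rt, Tris/Ca/Mg/0.1% BSA buffer) was measured at time points over 0–3 h, with and without several concentrations of unlabeled test compound. Fits used association and dissociation rates of the radioligand from independent kinetic experiments.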

[3] = target: T1, Free fatty acid receptor 1; assay: Agonist activity at human recombinant full-length Prolink-tagged GPR40 fused with EA-tagged beta-arrestin expressed in human HEK293 cells assessed as induction of beta-arrestin recruitment measured after 90 mins by beta-galactosidase based PathHunter assay relative to control; assay type: cell-based; settings: filed as agonist
How it was run: (§3)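 PathHunter β-gal complementation. Cells were incubated overnight at 5000/well in medium with 1% heat-inactivated FBS. Compound was added as a 20-point 2-fold series from a top final of 100 μM (1% DMSO) for 90 min at 37 °C, followed by detection reagents and chemiluminescence read after 1 h at rt.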

[4] = target: T1, Free fatty acid receptor 1; assay: Agonist activity at human recombinant full length GPR40 overexpressed in human HEK293 cells assessed as increase in inositol phosphate accumulation in presence of terbium cryptate-labeled anti IP1/d2-labelled IP1 measured after 120 mins by HTRF assay relative to AMG837; assay type: functional, cell-based; settings: filed as agonist
How it was run: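 HEK293 hGPR40 cells (20K/well) were cultured overnight, washed, and held in IP1 stimulation buffer. IP-1 was measured by competitive HTRF immunoassay with terbium cryptate anti-IP1 mAb and d2-labelled IP1.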

[5] = target: Free fatty acid receptor 1 (Rattus norvegicus) (UniProt Q8K3T4); assay: Agonist activity at Prolink-tagged rat GPR40 fused with EA-tagged beta-arrestin expressed in human U2OS cells assessed as induction of beta-arrestin recruitment measured after 90 mins by beta-galactosidase based PathHunter assay relative to control; assay type: cell-based; settings: filed as agonist; how it was run: as §3
[6] = target: T1, Free fatty acid receptor 1; assay: as §2, with “dissociation constant measured after 2 hrs” for “residence time”; assay type: cell membranes
[7] = target: Free fatty acid receptor 1 (Mus musculus, UniProt Q76JU9); assay: Agonist activity at Prolink-tagged mouse GPR40 fused with EA-tagged beta-arrestin expressed in human U2OS cells assessed as induction of beta-arrestin recruitment measured after 90 mins by beta-galactosidase based PathHunter assay; assay type: cell-based; how it was run: as §3
[8] = target: Free fatty acid receptor 1 (Mus musculus) (UniProt Q76JU9); assay: Agonist activity at Prolink-tagged mouse GPR40 fused with EA-tagged beta-arrestin expressed in human U2OS cells assessed as induction of beta-arrestin recruitment measured after 90 mins by beta-galactosidase based PathHunter assay relative to control; assay type: cell-based; settings: filed as agonist; how it was run: as §3
[9] = target: T2, Peroxisome proliferator-activated receptor delta (Homo sapiens) (UniProt Q03181); assay: Displacement of [3H]-[…] from PPARdelta (unknown origin) expressed in baculovirus infected Sf9 insect cells upto 30 uM measured after 10 hrs by microbeta scintillation counting analysis; settings: dose microM <=30, time 10.0 hrs
T2 sequence (whole entry): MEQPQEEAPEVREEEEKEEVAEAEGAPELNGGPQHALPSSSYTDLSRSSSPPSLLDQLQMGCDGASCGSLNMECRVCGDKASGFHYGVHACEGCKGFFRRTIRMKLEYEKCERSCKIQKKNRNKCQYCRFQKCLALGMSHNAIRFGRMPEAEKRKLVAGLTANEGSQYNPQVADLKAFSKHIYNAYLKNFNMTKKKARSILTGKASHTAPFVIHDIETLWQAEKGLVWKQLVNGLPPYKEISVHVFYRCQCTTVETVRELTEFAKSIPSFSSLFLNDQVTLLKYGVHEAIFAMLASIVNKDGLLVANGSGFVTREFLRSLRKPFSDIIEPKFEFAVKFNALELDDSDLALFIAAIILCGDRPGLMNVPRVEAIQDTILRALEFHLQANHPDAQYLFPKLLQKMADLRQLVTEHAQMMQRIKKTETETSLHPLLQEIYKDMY
How it was run: (§4)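 Scintillation proximity assay. Sf9 lysates with baculovirus-expressed PPARα (0.3 μg), PPARδ (0.5 μg) or PPARγ (1.25 μg), each with RXRα, were bound via biotinylated DR2 oligo (0.126 nM) to streptavidin yttrium silicate beads. Buffer was HEPES pH 7.8 with KCl, MgCl2, DTT, CHAPS, 14% glycerol and salmon sperm DNA. A 3H reference agonist ligand was used, with 11 compound concentrations, for 10 h. Nonspecific binding was defined with 10000 nM unlabeled reference. Ki was derived from IC50.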

[10] = target: Free fatty acid receptor 1 (Rattus norvegicus) (UniProt Q8K3T4); assay: Agonist activity at GPR40 in Sprague-Dawley rat pancreatic islets assessed as induction of glucose-mediated insulin secretion measured after 90 mins in EBSS buffer by ELISA; assay type: tissue-based; settings: Pancreatic islet
How it was run: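 Glucose-dependent insulin secretion in mouse MIN6 cells or rat islet cells, scored as secretion above the glucose-alone level.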

[11] = target: T3, Peroxisome proliferator-activated receptor alpha (Homo sapiens) (UniProt Q07869); assay: Displacement of [3H]-[…] from PPARalpha (unknown origin) expressed in baculovirus infected Sf9 insect cells upto 30 uM measured after 10 hrs by microbeta scintillation counting analysis; settings: dose microM <=30, time 10.0 hrs; how it was run: as §4
T3 sequence (whole entry): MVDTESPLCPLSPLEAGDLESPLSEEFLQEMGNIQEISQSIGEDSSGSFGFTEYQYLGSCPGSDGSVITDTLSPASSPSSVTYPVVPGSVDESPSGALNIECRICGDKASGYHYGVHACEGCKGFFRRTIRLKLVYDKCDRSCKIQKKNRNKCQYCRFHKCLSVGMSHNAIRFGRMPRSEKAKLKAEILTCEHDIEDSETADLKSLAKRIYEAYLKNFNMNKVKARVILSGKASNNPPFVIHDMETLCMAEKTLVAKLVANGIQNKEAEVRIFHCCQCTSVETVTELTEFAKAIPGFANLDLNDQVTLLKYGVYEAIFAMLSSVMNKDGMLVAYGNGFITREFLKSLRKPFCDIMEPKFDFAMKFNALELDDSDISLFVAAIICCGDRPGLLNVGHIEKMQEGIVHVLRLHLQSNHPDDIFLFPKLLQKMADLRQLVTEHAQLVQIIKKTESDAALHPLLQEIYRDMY

[12] = target: T1, Free fatty acid receptor 1; assay: Agonist activity at human recombinant full length GPR40 overexpressed in human HEK293 cells assessed as increase in intracellular calcium level measured over 3 mins by calcium 4 dye based FLIPR assay; assay type: functional, cell-based; how it was run: as §1

T1 sequence (O14842 whole entry): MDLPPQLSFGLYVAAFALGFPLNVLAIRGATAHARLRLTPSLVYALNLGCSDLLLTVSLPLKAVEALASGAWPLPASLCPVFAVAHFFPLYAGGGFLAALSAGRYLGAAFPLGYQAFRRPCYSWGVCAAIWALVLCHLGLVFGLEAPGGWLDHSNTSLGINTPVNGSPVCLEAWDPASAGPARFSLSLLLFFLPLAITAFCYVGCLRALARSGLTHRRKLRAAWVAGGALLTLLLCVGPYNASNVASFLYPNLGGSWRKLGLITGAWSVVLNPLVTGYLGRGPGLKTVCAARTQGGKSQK
Sequence of Free fatty acid receptor 1 (Mus musculus, UniProt Q76JU9) (Q76JU9 whole entry, the tested form may be a part): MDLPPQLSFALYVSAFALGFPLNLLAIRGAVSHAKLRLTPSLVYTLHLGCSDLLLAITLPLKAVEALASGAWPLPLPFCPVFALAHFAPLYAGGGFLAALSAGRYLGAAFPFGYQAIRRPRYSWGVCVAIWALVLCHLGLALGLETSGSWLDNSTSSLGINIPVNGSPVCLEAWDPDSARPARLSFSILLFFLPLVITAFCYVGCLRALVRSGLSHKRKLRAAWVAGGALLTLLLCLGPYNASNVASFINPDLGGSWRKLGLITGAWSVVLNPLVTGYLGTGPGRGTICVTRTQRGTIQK
Sequence of Free fatty acid receptor 1 (Mus musculus) (Q76JU9 whole entry, the tested form may be a part): as above
Sequence of Free fatty acid receptor 1 (Rattus norvegicus) (Q8K3T4 whole entry, the tested form may be a part): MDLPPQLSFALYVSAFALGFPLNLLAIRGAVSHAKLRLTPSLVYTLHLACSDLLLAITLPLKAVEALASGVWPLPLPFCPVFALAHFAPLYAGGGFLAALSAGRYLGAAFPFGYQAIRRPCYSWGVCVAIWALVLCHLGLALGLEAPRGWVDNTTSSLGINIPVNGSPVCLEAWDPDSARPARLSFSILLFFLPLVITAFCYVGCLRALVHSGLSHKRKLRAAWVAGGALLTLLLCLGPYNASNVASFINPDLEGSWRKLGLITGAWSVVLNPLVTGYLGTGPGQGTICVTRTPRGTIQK

SMILES | Emax [1] [%] | ED90 (Mus musculus) [mg/kg] | TIME [2] [h] | Emax [3] [%] | Emax [4] [%] | Emax [5] [%] | Kd [6] [nM] | EC50 ([7]; u2os) [nM] | Emax [8] [%] | Activity [9] | Activity ([10]; filed as agonist) | Activity [11] | EC50 [12] [nM] | EC50 [7] [nM] | Activity [10]
CC#C[C@@H](CC(=O)O)c1ccc(OCc2ccc(CN3CCC4(C=Cc5ccccc54)CC3)cc2)cc1 [LY2881835] | 62 | 0.58 | 2 | 137 | 162 | 124 | 2.5 | 0.85 | 133 | inactive | Active | inactive |  |  | 
O=C(O)C[C@@H](c1ccc(OCc2ccc3nc(-c4ccccc4)nn3c2)cc1)c1ccon1 | 54 | > 100 | 0.367 | 141 | 124 | 61 | 37 |  | 98 | inactive |  | inactive | 14 | 3800 | inactive
O=C(O)CCc1ccc(OCc2ccc(CN3CCC4(C=Cc5ccccc54)CC3)cc2)cc1F | 80 | > 100 | 0.2 | 144 | 282 | 114 | 58 |  | 127 | inactive |  | inactive | 180 | 32 | inactive
CC#C[C@@H](CC(=O)O)c1ccc(OCc2ccc(CN3CCC4(CC3)CN(C)c3ccccc34)cc2)cc1 | 47 | 11.7 | 0.783 | 134 | 268 | 126 | 9.5 |  | 131 | inactive | Active | inactive | 55 | 3.3 | 
CC#C[C@@H](CC(=O)O)c1ccc(OCc2ccc(CN3CCC4(CCc5ccccc54)CC3)s2)cc1 | 50 | 5.6 | 1.03 | 121 | 132 | 108 | 3.5 |  | 126 | inactive | Active | inactive | 8 | 1.2 | 
CC#C[C@@H](CC(=O)O)c1ccc(OCc2ccc(CN3CCC4(CCc5ccccc54)CC3)cc2)cc1 | 46 | 22 | 1.1 | 137 | 249 | 135 | 2.2 |  | 135 | inactive | Active | inactive | 19 | 0.88 | 
CC#C[C@@H](CC(=O)O)c1ccc(OCc2ccc(CN3CCCc4cccc(OC)c43)s2)cc1 |  | 5 |  | 139 |  | 121 |  |  | 137 |  |  |  |  | 1 | 
CC#C[C@@H](CC(=O)O)c1ccc(OCc2ccc(CN3CCC4(C=Cc5ccccc54)CC3)s2)cc1 | 50 | 3.67 | 0.667 | 116 | 145 | 113 | 2 |  | 119 | inactive | Active | inactive | 12 | 0.46 | 
